# Hits are enriched below; roughly 4.1% of the tested compounds scored in any of these assays.
# Dynein transport – inhibitors of GR-EGFP nuclear translocation, primary screen, dynein cargo transport inhibitor project, imaging, high-content, 3617.4 mouse cells; AID 1381, 2008; test concentration mostly 20 µM; stimulated with dexamethasone, 1 µM; stronger effect = lower value; 0.47% of 220,000 active; z-score, hits read low;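 active = plate z-score of nuclear minus cytoplasmic receptor signal below a set negative limit, without overly bright fluorescence or cell loss, cut at about -3.5 in these data, passing the limit was not always enough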;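 note: z-score of nuclear minus cytoplasmic ring GR-EGFP intensity difference per well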
#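 Also added – dexamethasone, 1.0 µM final · Buffer or medium – tet-free, stripped-serum medium · Schedule – induction 48 h, compound 1 h, agonist 30 min · Detection – formaldehyde fixation, Hoechst nuclear stain, 10x automated fluorescence imaging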
# DTT redox prof – compounds producing H2O2 with reducing agent – biochemical, NIH compound library profiling, artefact control for MLSCN library redox annotation, primary screen; DTT-dependent redox cycling H2O2, phenol red/HRP absorbance; 100% = 100 µM peroxide control, 0% = buffer; activation, % at 10 µM; 0.03% of 200,000 active;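 active = activation of at least 50% relative to the plate's high and low controls in the primary single-dose screen; inactive = activation below 50%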;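 note: compound incubated with DTT at 0.8 mM final as the reducing agent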
# Autophagy mod – autophagy modulators in MEF cells, primary screen, imaging, high-content, MEF GFP-LC3; 0.98% of 190,000 active; AID 463193, 2010; calls only at 10 µM (by protocol); MEF GFP-LC3 puncta imaging; test concentration mostly 10 µM;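 active = percentage of spot-positive cells more than 3 SD above its plate mean, without a fluorescence outlier flag or 80% toxicity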;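 note: spot-positive cell cutoff set from DMSO-treated cells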
# Cl transport mod – KCC2 cotransporter modulators, thallium flux, primary screen, cell-based, HEK293 KCC2, FluoZin-2 fluorescence, MLSMR | KCC2 cells, thallium flux FluoZin-2 fluorescence | B-score of Tl+ flux slope (higher = more flux/activation; lower = inhibition) at 10 µM | 2.2% of 190,000 active | AID 1456, 2008;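 active = thallium flux slope and its plate-corrected score both differing from the plate sample mean at a set confidence after two filtering rounds, in either direction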;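 note: slope of fluorescence scaled to starting intensity during 10 to 20 s after thallium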
# Target sequence (Q9H2X9 whole entry, looked up): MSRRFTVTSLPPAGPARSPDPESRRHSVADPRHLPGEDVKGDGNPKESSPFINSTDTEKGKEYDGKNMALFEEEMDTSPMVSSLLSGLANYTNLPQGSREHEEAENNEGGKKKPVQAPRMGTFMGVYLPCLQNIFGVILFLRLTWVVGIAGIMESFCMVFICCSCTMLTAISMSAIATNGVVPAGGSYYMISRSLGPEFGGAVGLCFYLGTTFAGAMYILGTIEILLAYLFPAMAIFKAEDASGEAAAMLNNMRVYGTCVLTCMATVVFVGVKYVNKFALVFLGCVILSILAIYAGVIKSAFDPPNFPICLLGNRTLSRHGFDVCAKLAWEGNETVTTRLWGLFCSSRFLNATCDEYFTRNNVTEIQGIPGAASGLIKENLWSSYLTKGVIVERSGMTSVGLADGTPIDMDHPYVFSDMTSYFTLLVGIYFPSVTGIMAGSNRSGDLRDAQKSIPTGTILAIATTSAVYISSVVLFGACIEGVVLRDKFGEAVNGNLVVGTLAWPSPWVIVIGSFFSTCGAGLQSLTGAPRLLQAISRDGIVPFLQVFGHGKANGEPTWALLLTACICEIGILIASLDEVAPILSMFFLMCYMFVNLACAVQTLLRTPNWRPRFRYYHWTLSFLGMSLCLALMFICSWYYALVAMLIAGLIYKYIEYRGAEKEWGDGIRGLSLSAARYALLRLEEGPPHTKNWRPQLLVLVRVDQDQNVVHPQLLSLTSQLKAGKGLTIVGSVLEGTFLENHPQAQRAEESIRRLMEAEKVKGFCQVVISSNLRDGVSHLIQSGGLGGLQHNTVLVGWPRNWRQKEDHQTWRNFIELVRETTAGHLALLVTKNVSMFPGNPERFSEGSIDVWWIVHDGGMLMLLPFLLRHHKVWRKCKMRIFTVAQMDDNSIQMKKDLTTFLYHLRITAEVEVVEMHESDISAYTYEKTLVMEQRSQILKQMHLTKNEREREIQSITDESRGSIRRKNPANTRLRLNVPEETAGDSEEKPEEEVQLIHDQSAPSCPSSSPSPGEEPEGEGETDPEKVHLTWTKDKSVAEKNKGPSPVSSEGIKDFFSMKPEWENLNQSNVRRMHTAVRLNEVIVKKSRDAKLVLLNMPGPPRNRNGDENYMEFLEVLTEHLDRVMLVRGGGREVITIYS
# ROMK primary – ROMK potassium channel modulators, primary screen, cell-based, thallium flux, MLSMR library; ATP-sensitive inward rectifier potassium channel 1 (Homo sapiens), P48048; Tet-inducible ROMK, thallium flux fluorescence; actives lie on both sides; B-score at 10 µM; 2% of 130,000 active; AID 1918, 2009;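 active = signal ratio slope over the read window, or its plate-corrected B-score, at least 3 SD from the plate mean, either direction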;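 note: B-score of the F/F0 ratio slope over 7 to 12 s after thallium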
# Starred values were filed as active, the others as inactive; i = inactive; · = not tested or not shown; + = active, no number.
SMILES,Dynein transport,DTT redox prof,Autophagy mod,Cl transport mod,ROMK primary
COc1ccc(OCC(=O)NC(=S)Nc2ccc(N3CCOCC3)c(Cl)c2)cc1,-0.23,1,i,36*,1.4
CCCCNS(=O)(=O)/C=C/c1ccccc1,1.2,-1,+,0.76,-0.38
Oc1ccccc1C1CC(c2cccs2)=NC(c2ccc(Cl)cc2)N1 (stereo unspecified),2.2,1,i,0.98,-0.2
Cc1ccc(C(=O)NC(=S)Nc2ccc3c(c2)OCCO3)c(C)c1,-0.79,2,i,13*,·
COc1ccc(C2Sc3nncn3N2Cc2ccc(C#N)cc2)cc1 (stereo unspecified),-0.093,0,+,·,·
O=C(O/N=C\c1ccc(N2CCCCC2)c([N+](=O)[O-])c1)c1ccc(Cl)cc1Cl,0.011,-3,i,0.056,0.19
COc1ccc(-n2c3c(cc(C#N)c2=O)C(=O)CCC3)cc1,-0.16,1,i,-1.4,0.023
C/C(=N\NC(=O)CC1(C)OCCO1)c1cccs1,-0.87,-1,+,0.56,0.97
COC(=O)C1=NN(C(=O)c2cccc(Cl)c2)C(O)(C(C)(C)C)C1 (stereo unspecified),-1.1,0,i,51*,2.6*
CCOC(=O)N1CCN(c2c(F)cc3[nH]c(=S)[nH]c3c2Br)CC1,0.44,1,+,1.3,·
O=C(NC(=S)N1CCCCC1)C12CC3CC(CC(C3)C1)C2,0.43,-13,i,35*,·
CC(C)OC(=O)CC1C(=O)NCCN1C(=S)NC(=O)c1ccc(F)cc1 (stereo unspecified),-0.36,-2,i,0.6,-0.2
Cc1ccnc(NC(=S)NC(=O)c2cccs2)c1,-0.097,0,i,26*,0.47
CCOC(=O)c1cc(-c2ccc(OC)cc2)nn1-c1ccc(C(=O)O)cc1,0.17,-1,i,0.47,0.35
Cn1c(=O)c2c(nc(Br)n2C/C=N/NC(N)=S)n(C)c1=O,-0.83,·,·,·,·
Cn1ncc(N=Cc2c(O)ccc3ccccc23)c1C(=O)Nc1cccc(Cl)c1,-0.06,-2,+,0.37,-2.8
CCOC(=O)C(=Cc1ccc(Br)cc1)C(=O)OCC,-2.4,·,·,-0.49,·
COC(=O)c1ccc(COC(=O)c2ccc(CO)cc2)o1,0.16,0,i,0.31,-0.43
Cn1c(=O)c(C(=O)CN2CC(=O)Nc3ccccc32)c(N)n(Cc2ccccc2)c1=O,-0.074,0,i,-0.14,0.26
CCn1c2ccccc2c2cc(/C=N/n3cn[nH]c3=S)ccc21,-0.41,-3,i,23*,·
CC(C)CCn1c(=O)c2ccccc2n2c(CN3CCCC3)nnc12,0.23,-1,i,-0.012,0.5
S=c1nc(C2CC2)[nH]c2ccccc12,1.6,-1,i,32*,·
Cc1cc(=O)oc2cc(OCC(=O)OCC(=O)NC3CC3)ccc12,-0.46,-2,i,0.3,0.32
CC(C)N(Cc1cc2ccccc2[nH]c1=O)C(=O)C1CCCCC1,-0.4,0,+,·,-0.002
O=C(CSc1nc2ccccc2c(=O)n1CC1CCCCC1)N1CCOCC1,-0.19,0,i,-1.2,-1.4
SMILES,Dynein transport,DTT redox prof,Autophagy mod,Cl transport mod,ROMK primary
COc1cc2c3nnc(-c4ccc(F)cc4)c-3cn(Cc3ccccc3F)c2cc1OC,0.23,0,+,i,-4*
CN1CC=C2C(C#N)=C(N)C(C#N)(C#N)C(c3cccc(Cl)c3Cl)C2C1 (stereo unspecified),-1.9,-2,+,-1.4,·
Cc1ccc(CCN2C(=O)c3ccccc3C2C(=O)NCc2cccnc2)cc1 (stereo unspecified),1.4,0,i,-0.15,0.12
COc1cccc(CNC(=O)c2cc3c(C)nc4ccccc4c3o2)c1,2.7,-1,i,·,·
COc1ccc(OC)c(-c2c(C#N)c(N)nc3c2c(=O)nc2sccn23)c1,-0.48,-1,+,0.93,0.5
Cn1cnc([N+](=O)[O-])c1SCC(O)CN1CCCCC1 (stereo unspecified),-1.5,1,+,0.06,-0.0069
CCc1nnc(NS(=O)(=O)c2ccc(N=Cc3c(C)[nH]n(-c4ccc(C)c(C)c4)c3=O)cc2)s1,0.12,0,i,-0.4,·
CCc1nc(SCC(=O)N2c3ccccc3CC2C)c2c(C)c(C)sc2n1 (stereo unspecified),-0.34,1,i,-1.3,·
N#Cc1ccc(-c2ccco2)nc1SCC(=O)c1ccc(Cl)cc1,-1.4,-1,+,-0.012,-2.3
COc1ccc(CCn2c(-n3nc(C)cc3C)nc3c2c(=O)[nH]c(=O)n3C)cc1,-0.36,-3,+,0.017,0.56
CCCCn1c(=N)n(CC(=O)c2ccc([N+](=O)[O-])cc2)c2ccccc21,-0.72,-1,+,0.3,-0.94
CCOCCCNC(=O)C(c1ccc(C)cc1)N(Cc1cccs1)C(=O)CNC(C)=O (stereo unspecified),2.6,0,i,0.27,-0.15
CCOC(=O)c1cnc(SCC(=O)N2CCOCC2)nc1N,0.27,0,i,0.25,-0.3
CCOc1cc2[nH]c(=S)n(C(C)C)c(=O)c2cc1OCC,-0.04,0,i,9.7*,·
O=C(COC(=O)C1=COCCO1)NC1CCCCCCC1,-0.27,0,i,0.62,-0.61
O=C(NCc1cccs1)C1CCCN(S(=O)(=O)c2cnc[nH]2)C1 (stereo unspecified),-0.58,-3,+,0.42,·
OCCN1CCN(CC(O)C(F)(F)F)CC1 (stereo unspecified),-0.055,0,i,0.98,0.15
CC1=NN(c2ccccc2)C(=O)/C1=C\c1c(C)[nH]n(-c2ccccc2)c1=O,-1.4,1,i,0.58,-3.6*
CC(c1ccon1)N(C)C(=O)CCc1nnc(C2(c3ccc(Cl)cc3)CCC2)o1 (stereo unspecified),2.5,-1,i,-0.11,0.18
COc1ccc(/C=N/OCC(=O)Nc2ccc3c(c2)OCO3)c(OC)c1,-0.023,-1,i,-1.8,0.35
CCN(c1ccccc1)c1cc(C)nc2ncnn12,0.19,-1,i,0.45,·
CCCc1cc(=O)oc2cc(C)cc(O)c12,0.58,0,i,·,-1.9
Cc1ccc(SCCC(=O)OCC(=O)Nc2ccc(S(N)(=O)=O)cc2)cc1,0.74,·,·,0.72,·
Cc1cccc(NC2=Nc3ccccc3N3C2=Nc2c(c(C)nn2-c2ccccc2)C3c2ccc(O)c(O)c2)c1 (stereo unspecified),-0.42,-3,i,0.69,·
O=C(Cn1c(O)c(/C=C2\C=Nc3ccccc32)sc1=O)Nc1ccc2c(c1)OCO2,-0.067,-7,+,0.01,-0.76

# Screening data deposited in PubChem BioAssay by several laboratories.
